Experimental data as given in ChEMBL document CHEMBL1128234, “Isothiocyanate-substituted benzyl ether opioid receptor ligands derived from 6 beta-naltrexol” (J Med Chem, 1995).

Legend:
[1] = molecular target: Kappa-type opioid receptor (Cavia porcellus, UniProt P41144); assay: Inhibitory concentration against Opioid receptor kappa 1 using [3H]- U-69,593 radioligand
Summary of the method: (§1)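 Guinea pig brain (minus cerebellum) homogenate in 0.05 M Tris pH 7.4, diluted 1:60 (0.8-1.5 mg protein/ml). Ligand tested in duplicate at nine concentrations; 60 min at 25 °C. Nonspecific binding defined with naloxone. Filtration, ice-cold buffer rinse, scintillation counting.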

Mu-type opioid receptor = Mu-type opioid receptor (Cavia porcellus, UniProt P97266); assay: Inhibitory concentration was determined against Opioid receptor mu 1 using [3H]- DAMGO radioligand; summary of the method: as §1
Sequence of Mu-type opioid receptor (P97266 whole entry): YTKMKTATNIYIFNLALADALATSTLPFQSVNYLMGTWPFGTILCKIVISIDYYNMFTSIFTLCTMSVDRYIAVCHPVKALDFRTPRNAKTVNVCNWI

[2] = molecular target: Mu-type opioid receptor (Cavia porcellus) (UniProt P97266); assay: Irreversible binding affinity at mu-receptor was evaluated as % of control specific binding remaining protected at concentration of 10 (nM) using [3H]DAMGO radioligand Values from 3 separate assays (+/-10%)
Sequence of Mu-type opioid receptor (Cavia porcellus) (P97266 whole entry): as above
Summary of the method: (§2)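 Diluted guinea pig brain homogenate is exposed to ligand for 60 min at 25 °C; protected samples are first preincubated 15 min at 37 °C with 1 naloxone. Washed samples are diluted in ice-cold Tris pH 7.4, spun at 10000g for 15 min at 4 °C, then resuspended and incubated 15 min at 37 °C, twice. Read-out is standard radioligand binding, expressed as % of recovery-sample specific binding. Test ligands run in triplicate; reference averaged over three assays.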

[3] = molecular target: Mu-type opioid receptor (Cavia porcellus) (UniProt P97266); assay: Irreversible binding affinity at mu-receptor was evaluated as % of control specific binding remaining unwashed at concentration of 10 (nM) using [3H]-DAMGO radioligand Values from 3 separate assays (+/-10%); summary of the method: as §2
[4] = Inhibitory concentration was determined against delta-opioid receptor using [3H]- DPDPE radioligand
[5] = molecular target: Mu-type opioid receptor (Cavia porcellus) (UniProt P97266); assay: Irreversible binding affinity at mu-receptor was evaluated as % of control specific binding remaining washed at concentration of 10 (nM) using [3H]DAMGO radioligand Values from 3 separate assays (+/-10%)
[6] = molecular target: Mu-type opioid receptor (Cavia porcellus) (UniProt P97266); assay: Irreversible binding affinity at mu-receptor was evaluated as % of control specific binding remaining washed at concentration of 80 (nM) using [3H]DAMGO radioligand
Summary of the method: (§3)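 Guinea pig brain homogenate (less cerebellum) in 0.05 M Trizma pH 7.4, diluted 1:60. It was incubated with ligand 60 min at 25 °C, then diluted in ice-cold buffer and centrifuged 10000g. Washed samples were resuspended in buffer, incubated 15 min at 37 °C and recentrifuged. Binding used 1.0 nM [3H]DAMGO for 60 min at 25 °C, with filtration and counting. Nonspecific binding was set with 10 µM naloxone. Triplicates; % specific binding was taken relative to recovery controls.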

[7] = molecular target: Kappa-type opioid receptor (Cavia porcellus) (UniProt P41144); assay: Irreversible binding affinity at Opioid receptor kappa 1 was evaluated as % of control specific binding remaining washed at concentration of 50 (nM) using [3H]U-69593 radioligand; summary of the method: as §2
Sequence of Kappa-type opioid receptor (Cavia porcellus) (P41144 whole entry): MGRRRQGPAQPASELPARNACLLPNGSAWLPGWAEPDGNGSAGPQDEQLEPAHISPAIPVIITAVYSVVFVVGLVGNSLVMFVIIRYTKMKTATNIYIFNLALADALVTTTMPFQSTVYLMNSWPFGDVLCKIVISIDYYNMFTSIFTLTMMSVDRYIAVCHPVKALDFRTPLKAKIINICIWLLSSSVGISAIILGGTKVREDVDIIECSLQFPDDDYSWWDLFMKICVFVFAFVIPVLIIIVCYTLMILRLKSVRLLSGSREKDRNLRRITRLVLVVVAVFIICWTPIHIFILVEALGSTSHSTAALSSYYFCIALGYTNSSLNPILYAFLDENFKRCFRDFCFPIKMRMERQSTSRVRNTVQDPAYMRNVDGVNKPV

[8] = molecular target: Mu-type opioid receptor (Cavia porcellus) (UniProt P97266); assay: Irreversible binding affinity at mu-receptor was evaluated as % of control specific binding remaining unwashed at concentration of 80 (nM) using [3H]DAMGO radioligand; summary of the method: as §3
[9] = molecular target: Kappa-type opioid receptor (Cavia porcellus) (UniProt P41144); assay: Irreversible binding affinity at Opioid receptor kappa 1 was evaluated as % of control specific binding remaining unwashed at concentration of 50 (nM) using [3H]U-69593 radioligand; summary of the method: as §2
[10] = molecular target: Kappa-type opioid receptor (Cavia porcellus) (UniProt P41144); assay: Irreversible binding affinity at Opioid receptor kappa 1 was evaluated as % of control specific binding remaining protected at concentration of 50 (nM) using [3H]U-69593 radioligand; summary of the method: as §2
[11] = molecular target: Opioid receptors; mu/kappa/delta; assay: Inhibitory concentration was determined against Opioid receptors using [3H]- bremazocine radioligand; format: protein assay, Cavia porcellus; summary of the method: as §1
[12] = molecular target: Kappa-type opioid receptor (Cavia porcellus) (UniProt P41144); assay: Irreversible binding affinity at Opioid receptor kappa 1 was evaluated as % of control specific binding remaining washed at concentration of 90 (nM) using [3H]-U-69,593 radioligand; summary of the method: as §2
[13] = molecular target: Kappa-type opioid receptor (Cavia porcellus) (UniProt P41144); assay: Irreversible binding affinity at Opioid receptor kappa 1 was evaluated as % of control specific binding remaining protected at concentration of 90 (nM) using [3H]U-69593 radioligand; summary of the method: as §2
[14] = molecular target: Mu-type opioid receptor (Cavia porcellus) (UniProt P97266); assay: Irreversible binding affinity at mu-receptor was evaluated as % of control specific binding remaining washed at concentration of 35 (nM) using [3H]-DAMGO radioligand; summary of the method: as §3
[15] = molecular target: Mu-type opioid receptor (Cavia porcellus) (UniProt P97266); assay: Irreversible binding affinity at mu-receptor was evaluated as % of control specific binding remaining protected at concentration of 35 (nM) using [3H]DAMGO radioligand; summary of the method: as §2
[16] = molecular target: Kappa-type opioid receptor (Cavia porcellus) (UniProt P41144); assay: Irreversible binding affinity at Opioid receptor kappa 1 was evaluated as % of control specific binding remaining unwashed at concentration of 90 (nM) using [3H]U-69593 radioligand; summary of the method: as §2
[17] = molecular target: Mu-type opioid receptor (Cavia porcellus) (UniProt P97266); assay: Irreversible binding affinity at mu-receptor was evaluated as % of control specific binding remaining unwashed at concentration of 35 (nM) using [3H]DAMGO radioligand; summary of the method: as §3

Sequence of Kappa-type opioid receptor (P41144 whole entry): as above

Molecule `Oc1ccc2c3c1O[C@H]1[C@@H](O)CC[C@@]4(O)[C@@H](C2)N(CC2CC2)CC[C@]314` has an IC50 [1] of 2.6 nM and an IC50 (Mu-type opioid receptor) of 1.1 nM.
Work on `Oc1ccc2c3c1OC1[C@H](OCc4ccccc4)CCC4(O)C(C2)N(CC2CC2)CCC314` (stereo partly drawn) yielded a Control [2] of 104%, a Control [3] of 14% and an IC50 [4] of 2.9 nM. For the same molecule, the Control [5] was 100%.
`Oc1ccc2c3c1O[C@H]1[C@H](OCc4cccc(N=C=S)c4)CC[C@@]4(O)C(C2)N(CC2CC2)CCC314` (stereo partly drawn) showed an IC50 [1] of 17 nM, an IC50 (Mu-type opioid receptor) of 27 nM and a Control [6] of 14%. The Control [7] was 25%, the Control [8] was 4% and the Control [9] was 12%. For the same molecule, the Control [10] was 25% and the IC50 [11] was 27 nM.
For `Oc1ccc2c3c1O[C@H]1[C@H](OCc4ccc(N=C=S)cc4)CC[C@@]4(O)C(C2)N(CC2CC2)CCC314` (stereo partly drawn), the IC50 [1] was 21 nM, the Control [12] was 28% and the IC50 (Mu-type opioid receptor) was 9.6 nM. For the same molecule, the Control [13] was 27%, the Control [14] was 46% and the Control [15] was 48%. For the same molecule, the Control [16] was 14%, the Control [17] was 14% and the IC50 [11] was 22 nM.
